Values after ≈ are worked out from the molar mass of the structure shown. Active and inactive are the calls of the source. The rule behind the calls is not given here.
What was measured:
BaF3 [1] = test: Antiproliferative activity against mouse Ba/F3 cells stably expressing HiBiT-tagged wild type EML4-ALK variant 3 assessed as cell growth inhibition incubated for 72 hrs by CellTiter-Glo assay; assay type: functional
In short: (§1)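 Ba/F3 cells stably expressing HiBiT-tagged EML4-ALK v3 (wild type or the named kinase-site mutant) were treated with compound for 72 h. Growth inhibition was reported as log GI50.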

BaF3 [2] = test: Antiproliferative activity against mouse Ba/F3 cells stably expressing HiBiT-tagged EML4-ALK variant 3 C1156Y mutant assessed as cell growth inhibition incubated for 72 hrs by CellTiter-Glo assay; assay type: functional; in short: as §1
BaF3 [3] = test: Antiproliferative activity against mouse Ba/F3 cells stably expressing HiBiT-tagged EML4-ALK variant 3 G1202R mutant assessed as cell growth inhibition incubated for 72 hrs by CellTiter-Glo assay; assay type: functional; in short: as §1
BaF3 [4] = assay type: functional; conditions: Mus musculus, time 72 hrs
BaF3 [5] = assay type: functional; conditions: Mus musculus, time 72 hrs; remark: listed apart in the source
HepG2 [6] = test: Induction of phospholipidosis in human HepG2 cells assessed as […] incubated for 48 hrs by Hoechst 33342 staining based imaging analysis; assay type: toxicity, cell-based; conditions: hepg2, 48 h
HepG2 [7] = test: Cytotoxicity against human HepG2 cells assessed as reduction in cell viability incubated for 48 hrs by Hoechst 33342 staining based imaging analysis; assay type: toxicity; conditions: hepg2, 48 h
Mus musculus [8] = assay type: functional, organism-based; conditions: BALB/c, BaF3, dose 10.0 mg/kg, route po, time 14.0 day
BaF3 [9] = assay type: functional; conditions: Mus musculus, route po
Mus musculus [10] = assay type: functional, organism-based; conditions: BALB/c, BaF3, dose 10.0 mg/kg, route po, time 14.0 day; remark: listed apart in the source
[11] = Microsomal stability in human liver microsomes at 1 uM measured upto 60 mins in presence of NADPH by LC-MS/MSC analysis; assay type: ADME, Microsome; conditions: 1 h
[12] = Oral bioavailability in C57BL/J6 mouse at 10 mg/kg and measured upto 24 hrs by LC-MS/MS analysis; assay type: ADME, organism-based; conditions: in vivo
In short: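 Mouse PK was run with both oral and intravenous dosing, with 10 mg/kg as the study dose. Oral bioavailability was derived from comparing the two routes.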

Mus musculus [13] = assay type: functional, organism-based; conditions: BALB/c, BaF3, dose 10.0 mg/kg, route po, time 14.0 day; remark: listed apart in the source
Erythrocyte [14] = test: Hemolytic activity in human RBC assessed as hemolysis incubated for 45 mins by absorbance based microplate reader analysis; assay type: toxicity, cell-based; conditions: 0.75 h
[15] = Plasma protein binding in mouse; assay type: ADME, cell-free
[16] = Microsomal stability in human liver microsomes assessed as intrinsic clearance at 1 uM and measured upto 60 mins in presence of NADPH by LC-MS/MSC analysis; assay type: ADME, Microsome; conditions: read-out: CLH
[17] = Plasma protein binding in human; assay type: ADME, cell-free
Mus musculus [18] = assay type: functional, organism-based; conditions: BALB/c, BaF3, dose 10.0 mg/kg, route po, time 14.0 day; remark: listed apart in the source
[19] = Solubility of the compound in FeSSIF at pH 5.0 incubated for 24 hrs under shaking condition by UPLC-UV/HPLC-UV analysis; assay type: physicochemical
Erythrocyte [20] = test: Hemolytic activity in mouse RBC assessed as hemolysis incubated for 45 mins by absorbance based microplate reader analysis; assay type: toxicity, cell-based; conditions: 0.75 h

| GI50 (BaF3 [1]) [nM] | GI50 (BaF3 [2]) [nM] | GI50 (BaF3 [3]) [nM] | GI50 (BaF3 [4]; read-out: pGI50 (converted)) [nM] | GI50 (BaF3 [5]) [nM] | SMILES | other results |
| --- | --- | --- | --- | --- | --- | --- |
| 15.8 | 39.8 | 126 | 126 | 15.8 | COc1cc(C2CCN(CC3CN(c4ccc5c(c4)C(=O)N(C4CCC(=O)N(C)C4=O)C5=O)C3)CC2)c(C)cc1Nc1ncc(Cl)c(Nc2ccccc2S(=O)(=O)C(C)C)n1 (stereo unspecified) | – |
| 200 | 316 | 2000 | 501 | 158 | Cc1cc(Nc2ncc(Cl)c(Nc3ccccc3S(=O)(=O)C(C)C)n2)c(OC(C)C)cc1C1CCNCC1 [CERITINIB] | Activity (HepG2 [6]): Non-Toxic; Activity (HepG2 [7]): Non-Toxic |
| – | – | – | – | – | CCc1cc2c(cc1N1CCN(CC3CN(c4ccc5c(c4)C(=O)N(C4CCC(=O)NC4=O)C5=O)C3)CC1)C(C)(C)c1[nH]c3cc(C#N)ccc3c1C2=O (stereo unspecified) | Stability [11]: Stable; F [12]: 48% |
| 12.6 | 39.8 | 251 | 200 | 39.8 | COc1cc(N2CCC(N3CCN(C)CC3)CC2)ccc1Nc1ncc(Cl)c(Nc2ccccc2P(C)(C)=O)n1 [BRIGATINIB] | – |
| – | – | – | – | – | COc1cc(C2CCN(CC3CN(c4ccc5c(c4)CN(C4CCC(=O)NC4=O)C5=O)C3)CC2)c(C)cc1Nc1ncc(Cl)c(Nc2ccccc2S(=O)(=O)C(C)C)n1 (stereo unspecified) | microsomal CLint at 1 µM [16]: 25.2 µL/min/mg |

| SMILES | GI50 (BaF3 [1]) [nM] | GI50 (BaF3 [2]) [nM] | GI50 (BaF3 [3]) [nM] | GI50 (BaF3 [4]; read-out: pGI50 (converted)) [nM] | GI50 (BaF3 [5]) [nM] | other results |
| --- | --- | --- | --- | --- | --- | --- |
| C[C@H]1Oc2cc(cnc2N)-c2c(nn(C)c2C#N)CN(C)C(=O)c2ccc(F)cc21 [LORLATINIB] | 3.16 | 39.8 | 100 | 501 | 50.1 | Activity (Mus musculus [8]): Active; Activity (BaF3 [9]; dose 10.0 mg/kg, time 14.0 day): inactive; Activity (Mus musculus [10]): Active |
| COc1cc(C2CCN(CC3CN(c4ccc5c(c4)C(=O)N(C4CCC(=O)NC4=O)C5=O)C3)CC2)c(C)cc1Nc1ncc(Cl)c(Nc2ccccc2S(=O)(=O)C(C)C)n1 (stereo unspecified) | 3.16 | 19.9 | 19.9 | 10 | 3.16 | Activity (Mus musculus [13]): Active; Activity (Erythrocyte [14]): Non-Toxic; PPB [15]: > 99.9%; microsomal CLint at 1 µM [16]: 8 µL/min/mg; Activity (HepG2 [6]): Toxic; PPB [17]: > 99.9%; inhibition in vivo at 10 mg/kg (BaF3 [9]; BaF3, 336 h, time 14 day, read-out: TGI): 33%; Activity (Mus musculus [18]): Active; F [12]: 28%; solubility thermodynamic at 24 h [19]: 122 µM (≈ 104 µg/mL); GI50 (BaF3 [4]; read-out: GI50): 10 nM; Activity (Erythrocyte [20]): Non-Toxic; Activity (HepG2 [7]): Toxic |
